One assay concerns Bel-7402. As to the kind of experiment: Antiproliferative activity against human Bel7402 cells after 24 hrs by MTT assay. The class given is functional, cell-based. The following applies: Bel-7402, 24 h. The method in brief: (§1)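 Cells plated at 1 × 10⁴ per well and cultured 24 h at 37 °C, 5% CO₂. Medium then replaced with fresh medium containing compound at varying concentrations, five wells per concentration, and incubated 24 h. MTT (5 mg/mL in phosphate buffer pH 7.4) added for 4 h at 37 °C. Absorbance read at 570 nm, blanked on cell-free medium. IC50 is 50% growth inhibition versus untreated control; mean ± SD, n = 3.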

The next assay relates to MCF7. As to the kind of experiment: Antiproliferative activity against human MCF7 cells after 24 hrs by MTT assay. Type of assay: functional, cell-based. The following applies: MCF7, 24 h. The method in brief:
as §1
(In general: Tetrazolium assays rely on reduction of a dye to a coloured formazan, in cell work by metabolically active cells.)

A word on the IC50: it is the concentration that inhibits the measured activity by half. On to `S=c1[nH]nc(-c2ccccc2)n1/N=C/c1ccccc1`, for which the IC50 in the assay with Bel-7402 stood at 22.5 µM; in the assay on MCF7 it was 31.8 µM.

Regarding `COc1cc(/C=N/n2c(-c3ccccc3)n[nH]c2=S)ccc1O`, the IC50 turned out to be 19.6 µM in the assay on Bel-7402 and 26.3 µM with MCF7.

For `Oc1ccc(/C=N/n2c(-c3ccccc3)n[nH]c2=S)cc1`, the IC50 with Bel-7402 turned out to be 25.2 µM; in the assay with MCF7, 29.9 µM.

On to `CC(=O)OC[C@H]1O[C@@H](n2nc(-c3ccccc3)n(/N=C/c3ccccc3)c2=S)[C@H](OC(C)=O)[C@@H](OC(C)=O)[C@@H]1OC(C)=O`, for which the IC50 in the assay on Bel-7402 was determined as 10.7 µM; in the assay on MCF7 it was 18 µM.

Consider `S=c1[nH]nc(-c2ccccc2)n1/N=C/c1ccc(Cl)cc1`, for which the IC50 in the assay with Bel-7402 is 24 µM; in the assay with MCF7, 30.5 µM.

As to `O=c1[nH]cc(F)c(=O)[nH]1` [FLUOROURACIL], the IC50 turned out to be 4.7 µM with Bel-7402 and 4.3 µM in the assay with MCF7.

The record behind these values is ChEMBL document CHEMBL1155264, “Synthesis of substituted-phenyl-1,2,4-triazol-3-thione analogues with modified D-glucopyranosyl residues and their antiproliferative activities” (Eur J Med Chem, 2009).
